In ChEMBL document CHEMBL3745620, “Design and Synthesis of DiselenoBisBenzamides (DISeBAs) as Nucleocapsid Protein 7 (NCp7) Inhibitors with anti-HIV Activity” (J Med Chem, 2015):
Activity calls are given as the source filed them. The rule behind the calls is not given here.

Columns and labels:
[1] = tested on: Human immunodeficiency virus 1; experiment: Antiviral activity against NRTI/NNRTI-resistant HIV1 L6 harboring reverse transcriptase V75I/F77L/K103N/F116Y/Q151M/M184V mutant infected in human MT4 cells; type: functional, organism-based; conditions: Human immunodeficiency virus 1, L6, MT4
In short: (§1)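 MT-4 cells in RPMI 1640 with 10% heat-inactivated FCS were infected at the start of the experiment, with compound added across serial 5-fold dilutions in triplicate wells. Cells were seeded at 6 x 10^5 cells/ml. After 5 days, protection against virus-induced cytopathic effect was read by MTT reduction at OD540. […] Values are means ± SD of at least two experiments.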

[2] = Selectivity index, ratio of CC50 for human MT4 cells to EC50 for HIV-2 ROD; type: toxicity, cell-based; conditions: read-out: Ratio CC50/EC50
In short: (§2)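 Compounds added at start in serial 5-fold dilutions, triplicate wells, to mock- and virus-infected cells (100-300 CCID50 per well). After 5 days, viability by MTT reduction (OD540). Mean ± SD, at least two experiments.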

[3] = Antiviral activity against nevirapine-resistant SIV mac251 infected in human MT4 cells; type: functional, cell-based; conditions: Simian immunodeficiency virus; in short: as §1
[4] = tested on: Human immunodeficiency virus 1; experiment: Virucidal activity against HIV1 3B infected in human MT4 cells assessed as reduction of virus infectivity at 125 ug/ml after 1 hr by MTT assay; type: functional, organism-based
In short: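 HIV-1 IIIB stock incubated with compound in 100 µl RPMI-1640/10% FCS for 1 h at 37°C, then diluted 4000-fold. Residual infectivity titrated on MT-4 cells, with CCID50 calculated by the Reed and Muench method.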

[5] = tested on: Human immunodeficiency virus 1; experiment: Antiviral activity against ritonavir-resistant HIV1 B12 harboring […] L10I/I15V/I54V/L63P/V82A/I85V mutant infected in human MT4 cells; type: functional, organism-based; conditions: Human immunodeficiency virus 1, B12, MT4; in short: as §1
[6] = tested on: Human immunodeficiency virus 1; experiment: Virucidal activity against HIV1 3B infected in MT4 cells assessed as reduction of virus infectivity at 125 ug/ml after 1 hr by MTT assay
[7] = Selectivity index, ratio of CC50 for human MT4 cells to EC50 for nevirapine-resitant SIV Mac251
[8] = Selectivity index, ratio of CC50 for human MT4 cells to EC50 for NRTI/NNRTI-resistant HIV1 L6 harboring reverse transcriptase V75I/F77L/K103N/F116Y/Q151M/M184V mutant; type: toxicity, cell-based; conditions: read-out: Ratio CC50/EC50
In short: (§3)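 Uninfected and infected MT-4 cells were run in parallel in triplicate over serial 5-fold compound dilutions for 5 days, and viability was read by MTT at OD540. […] SI = CC50/EC50, from means of at least two experiments.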

[9] = Selectivity index, ratio of CC50 for human MT4 cells to EC50 for AZT-resistant HIV1 ADP/141 harboring reverse transcriptase D67N/K70R/T215F/K219Q mutant; type: toxicity, cell-based; conditions: read-out: Ratio CC50/EC50; in short: as §3
[10] = tested on: Human immunodeficiency virus 1; experiment: Antiviral activity against HIV1 3B infected in human MT4 cells assessed as protection against virus-induced cytopathic effect after 5 days by MTT assay; type: functional, organism-based; conditions: Human immunodeficiency virus 1, 3B, MT4, 120 h
In short: as §2, with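 “MT-4 cells in RPMI 1640 with 10% heat-inactivated FCS, resuspended at 6 x 10^5 cells/ml. Compounds” for “Compounds”, “(OD540). […]” for “(OD540).”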

[11] = Selectivity index, ratio of CC50 for human HUT78 cells to EC50 for HIV1 3B; type: toxicity, cell-based; conditions: read-out: Ratio CC50/EC50
In short: (§4)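 Chronically HIV-1 IIIB-infected HuT-78 cells washed four times in PBS to remove free virions and seeded at 2 × 10^5 cells/well with 7 serial 5-fold compound dilutions for 43 h at 37°C. Supernatant p24 measured by ELISA. Cytotoxicity was run in parallel by MTT plus microscopy. SI = CC50/EC50. Mean ± SD, ≥2 experiments.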

[12] = tested on: Human immunodeficiency virus 2; experiment: Antiviral activity against HIV2 ROD infected in human MT4 cells assessed as protection against virus-induced cytopathic effect after 5 days by MTT assay; type: functional, organism-based; conditions: Human immunodeficiency virus 2, ISOLATE ROD, MT4, 120 h
In short: as §2, with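 “MT-4 cells in RPMI 1640 with 10% heat-inactivated FCS, resuspended at 6 x 10^5 cells/ml. Compounds” for “Compounds”, “(OD540). […]” for “(OD540).”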

[13] = tested on: Human immunodeficiency virus 1; experiment: Antiviral activity against HIV1 3B infected in human MT4 cells assessed as inhibition of viral replication by measuring p24 Ag production at 2 ug/ml measured at 31 hrs post infection by ELISA; type: functional, organism-based
In short: (§5)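 MT-4 cells infected with HIV-1 IIIB at m.o.i. 0.5, 1 h adsorption, then seeded at 45,000 cells/well at 37°C. Compound added at times from 0 to 25 h post-infection. Read-out was p24 in supernatant by ELISA at 31 h post-infection.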

[14] = Cytotoxicity against human MT4 cells assessed as cell viability after 5 days by MTT assay; type: cell-based; in short: as §2
[15] = tested on: Human immunodeficiency virus 1; experiment: Antiviral activity against HIV1 3B infected in human MT4 cells assessed as inhibition of viral replication by measuring p24 Ag production at 60 ug/ml measured at 31 hrs post infection by ELISA; type: functional, organism-based; in short: as §5
[16] = Selectivity index, ratio of CC50 for human MT4 cells to EC50 for NNRTI-resistant HIV1 RES056 harboring reverse transcriptase K103N/181C double mutant; type: toxicity, cell-based; conditions: read-out: Ratio CC50/EC50; in short: as §3
[17] = Cytotoxicity against human HUT78 cells assessed as reduction in cell viability after 5 days by MTT assay; type: cell-based
[18] = Selectivity index, ratio of CC50 for human MT4 cells to EC50 for HIV1 3B; type: toxicity, cell-based; conditions: read-out: Ratio CC50/EC50; in short: as §2
[19] = Selectivity index, ratio of CC50 for human MT4 cells to EC50 for ritonavir-resistant HIV1 3B/RIT; type: toxicity, cell-based; conditions: read-out: Ratio CC50/EC50; in short: as §3
[20] = tested on: Human immunodeficiency virus 1; experiment: Antiviral activity against ritonavir-resistant HIV1 3B/RIT infected in human MT4 cells; type: functional, organism-based; conditions: Human immunodeficiency virus 1, 3B/RIT; in short: as §1
[21] = Selectivity index, ratio of CC50 for human MT4 cells to EC50 for ritonavir-resistant HIV1 B12 harboring […] L10I/I15V/I54V/L63P/V82A/I85V mutant; type: toxicity, cell-based; conditions: read-out: Ratio CC50/EC50; in short: as §3
[22] = tested on: Human immunodeficiency virus 1; experiment: Antiviral activity against AZT-resistant HIV1 ADP/141 harboring reverse transcriptase D67N/K70R/T215F/K219Q mutant infected in human MT4 cells; type: functional, organism-based; conditions: Human immunodeficiency virus 1, ADP/141, MT4; in short: as §1
HuT78 = experiment: Inhibition of NCp7 of HIV1 3B persistently infected in HUT78 cells assessed as accumulation of unprocessed Gag polyprotein after 43 hrs by Western blot analysis; type: cell-based; conditions: Human immunodeficiency virus 1
In short: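 Washed HuT-78(IIIB) cells (2x10^5 in 1 ml) treated with compound for 43 h at 37°C. Virions pelleted from clarified supernatant (36,670 g, 2 h, 4°C), lysed, run on SDS-PAGE and transferred to PVDF. Blot probed with mouse anti-p24 (1:5000), then HRP anti-mouse (1:2500), with chemiluminescent detection.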

[23] = tested on: Human immunodeficiency virus 1; experiment: Antiviral activity against NNRTI-resistant HIV1 RES056 harboring reverse transcriptase K103N/181C double mutant infected in human MT4 cells; type: functional, organism-based; conditions: Human immunodeficiency virus 1, RES056, MT4; in short: as §1
[24] = tested on: Human immunodeficiency virus 1; experiment: Antiviral activity against HIV1 3B persistently infected in HUT78 cells assessed as reduction of p24 production after 43 hrs by ELISA; type: functional, organism-based; conditions: Human immunodeficiency virus 1, 3B, HuT78, 43 h; in short: as §4
[25] = tested on: Human immunodeficiency virus 1; experiment: Antiviral activity against HIV1 3B infected in human CEM cells assessed as protection against virus-induced cytopathic effect by XTT assay; type: functional, organism-based; conditions: Human immunodeficiency virus 1, 3B, CCRF-CEM
[26] = Cytotoxicity against human CEM cells by XTT assay; type: cell-based, CCRF-CEM
[27] = Selectivity index, ratio of CC50 for human CEM cells to EC50 for HIV1 3B; type: toxicity, cell-based, CCRF-CEM
[28] = tested on: Human immunodeficiency virus 1; experiment: Antiviral activity against HIV1 3B infected in human MT4 cells assessed as inhibition of viral replication by measuring p24 Ag production at 90 ug/ml measured at 31 hrs post infection by ELISA; type: functional, organism-based; in short: as §5
[29] = tested on: Human immunodeficiency virus 1; experiment: Antiviral activity against HIV1 3B infected in human MT4 cells assessed as inhibition of viral replication by measuring p24 Ag production at 50 ug/ml measured at 31 hrs post infection by ELISA; type: functional, organism-based; in short: as §5

SMILES	EC50 [1] [µM]	selectivity ratio [2]	EC50 [3] [µM]	EC50 [5] [µM]	Ratio CC50/EC50 [7]	selectivity ratio [8]	selectivity ratio [9]	EC50 [10] [µM]	selectivity ratio [11]	EC50 [12] [µM]	inhibition [13]	CC50 at 120 h [14] [µM]	selectivity ratio [16]	CC50 at 120 h [17] [µM]	selectivity ratio [18]	selectivity ratio [19]	EC50 [20] [µM]	selectivity ratio [21]	EC50 [22] [µM]	inhibition (HuT78)	further results
O=C(O)CC[C@H](NC(=O)c1ccccc1[Se][Se]c1ccccc1C(=O)N[C@@H](CCC(=O)O)C(=O)O)C(=O)O	6.59	34	1.7	14.5	63	16	38	3.31	6.5	3.18	Active	107	29	100	32	20	5.42	8	2.8	Dose-dependent effect	Activity [4]: Active; Activity [6]: Active; inhibition [15]: Active; EC50 [23]: 3.61 µM; EC50 [24]: 15.5 µM
CC[C@H](C)[C@H](NC(=O)c1ccccc1SSc1ccccc1C(=O)N[C@H](C(=O)O)[C@@H](C)CC)C(=O)O																					EC50 [25]: 9 µM; CC50 [26]: > 120 µM; selectivity ratio [27]: > 13.3
CC[C@H](C)[C@H](NC(=O)c1ccccc1[Se][Se]c1ccccc1C(=O)N[C@H](C(=O)O)[C@@H](C)CC)C(=O)O	25.9	13	17.4	27.7	9	6	11	13.8	> 2.2	13.1	Active	164	6	> 162	12	6	25.8	6	14.7	Dose-dependent effect	inhibition [28]: Active; EC50 [23]: 28 µM; EC50 [24]: 73.2 µM
O=C(O)CNC(=O)c1ccccc1[Se][Se]c1ccccc1C(=O)NCC(=O)O	3.44	34	2.21	6.43	52	34	26	3.15	7.8	3.5	Active	117	33	108	37	36	3.3	18	4.51	Dose-dependent effect	Activity [4]: Active; Activity [6]: Active; inhibition [29]: Active; EC50 [23]: 3.51 µM; EC50 [24]: 14.1 µM
